# Screening results (PubChem)
# This is a sample that favours compounds with a hit; in the whole collection about 2.4% have one here.
# SR-BI uptake up – activators of SR-BI mediated HDL lipid uptake; AID 504775; actives 0.096% (n = 320,000); activation, % at 12.5 µM; CHO ldlA[mSR-BI] cells, DiI-HDL uptake fluorescence, 3 h; 100 = double the neutral-control signal;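 active = mean replicate activation of at least 60% and every replicate at or above 60%; inconclusive = mean or all-replicate condition met, but not both; inactive = mean below 60% and not all replicates reaching 60%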;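 note: 0% = median plate neutral-control signal and 100% = twice that signal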
#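 system = CHO ldlA[mSR-BI] cells, LDL receptor-null, SR-BI overexpressing | medium = Ham's F12 with 0.5% BSA, HEPES 25 mM, pH 7.4 | probe or stimulus = DiI-HDL 10 µg/mL | compound dosing = single-point compound dose | incubation = compound exposure 3 h, 37 °C | technique = DiI fluorescence, bottom read | read-out = cell-associated DiI fluorescence as measure of HDL uptake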
# Ins promoter up – MIN6 insulin promoter up-regulation. z-score at 5 µM. actives 0.3% (n = 190,000). MIN6 insulin promoter-GFP reporter, high-content imaging; hits give high values;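 active = z-score above 3 at 5 µM with at least 500 cells counted in the well; inconclusive = wells under 500 cells, flagged as cytotoxic or low count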
# m5-HT2A agonist – agonists of mouse serotonin 5-HT2A receptor (HTR2A); P35363; CHO-K1 mHTR2A beta-arrestin complementation, luminescence; percent of 30 µM serotonin response; activation, % at 7.6 µM; actives 0.66% (n = 360,000); AID 624169;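 active = activation above a run cutoff, the mean activation of all tested compounds plus 3 SD, cut at about 14% in these data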;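 note: 0% = plate median of compound wells and 100% = 30 µM serotonin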
# Target sequence (P35363 whole entry, looked up): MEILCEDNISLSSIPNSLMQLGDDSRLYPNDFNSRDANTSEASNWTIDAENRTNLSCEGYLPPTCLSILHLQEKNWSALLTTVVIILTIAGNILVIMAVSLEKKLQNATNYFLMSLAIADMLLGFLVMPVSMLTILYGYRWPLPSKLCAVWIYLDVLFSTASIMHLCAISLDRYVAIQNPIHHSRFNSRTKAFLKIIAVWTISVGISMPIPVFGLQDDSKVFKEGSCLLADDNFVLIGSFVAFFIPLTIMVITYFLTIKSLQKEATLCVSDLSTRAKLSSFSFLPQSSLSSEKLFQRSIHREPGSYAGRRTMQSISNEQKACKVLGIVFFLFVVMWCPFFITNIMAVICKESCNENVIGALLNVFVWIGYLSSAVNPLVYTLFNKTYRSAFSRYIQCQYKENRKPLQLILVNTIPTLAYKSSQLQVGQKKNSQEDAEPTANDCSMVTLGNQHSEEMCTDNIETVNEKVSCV
# Calb FLC – affects C. albicans growth with fluconazole; C. albicans CaCi-2 + fluconazole, Alamar Blue growth, 48 h; growth inhibition, % (no concentration beside the values); actives 0.57% (n = 300,000);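 active = growth inhibition above about 58% in most replicates, limit read from the data, passing the limit was not always enough; inconclusive = exactly half the replicates above a set limit; inactive = most replicates below a set limit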;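 note: all wells also contain fluconazole at 8 µg/ml as a sub-toxic cotreatment; 0% = median of DMSO wells and 100% = median of geldanamycin control wells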
# MIN6 prolif – MIN6 beta-cell proliferation induction; MIN6 cells proliferation, ATPlite luminescence, 48 h; cells starved in 0.2% serum; 100% = growth in 10% serum; proliferation, % at 10 µM; actives 0.29% (n = 330,000); AID 2380;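 active = compounds whose signal lies at least 3.5 SD above the mean of all wells on their plate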;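 note: 0% = DMSO-treated cells in low-serum medium and 100% = 10% serum control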
# SR-BI DiI inh – blocks mouse SR-BI lipid uptake from DiI-HDL; Q61009; ldlA[mSR-BI] CHO cells, DiI-HDL uptake fluorescence, 3 h; inhibition, % at 12.5 µM; actives 0.96% (n = 320,000); AID 488896;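 active = mean replicate inhibition of at least 70% and a set share of replicates each scoring 70 or more; inconclusive = meets just one of the two criteria; inactive = fails both criteria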;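 note: 0% = median of neutral control wells and 100% = median of positive control wells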
# OPRM1 ag – activates human mu opioid receptor in HTR2A counterscreen; shares compounds with m5-HT2A agonist; actives 5.3% (n = 2,300); activation, % at 9.3 µM; AID 624380; U2OS OPRM1 beta-arrestin PathHunter, luminescence; DMSO 0%, DAMGO 9.3 µM 100%;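 active = mean activation above the mean of DMSO-only wells plus 3 SD, cut at about 0.5% in these data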
# m5-HT2A ag conf – mouse HTR2A agonism confirmed | shares compounds with m5-HT2A agonist | CHO-K1 PathHunter beta-arrestin recruitment, luminescence; DMSO 0%, 30 µM serotonin 100% | activation, % at 7.6 µM | actives 19% (n = 2,300) | AID 624381;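 active = mean activation across triplicates above the hit threshold derived in the original primary screen, cut at about 15% in these data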
# * hit, by the source's call; ? = inconclusive; . = no result given.
SMILES,SR-BI uptake up,Ins promoter up,m5-HT2A agonist,Calb FLC,MIN6 prolif,SR-BI DiI inh,OPRM1 ag,m5-HT2A ag conf
c1ccc(CN2CCN(c3ncccn3)CC2)cc1,-12,.,35*,12,-2,12,0,98*
COc1ccccc1-n1c(=O)c2c3c(sc2n2c(SC(C)C)nnc12)CCC3,-6,-0.24,16*,25,4,6,-1,4
CCN(CC)CCN(C(=O)c1ccc2c(c1)CCCC2)c1nc2c(C)cccc2s1,-59,.,-4,0,-7,59,.,.
CCc1nc2ccc(C(=O)NCC3CCCCC3)cn2c1N(C)Cc1nccs1,.,.,-4,.,.,.,.,.
Cc1cccc(-n2ncc3c2CCCC3NC(=O)CCN2CCCO2)c1C (stereo not given),23,.,16*,-11,0,-23,-1,2
Fc1ccc(NCc2nnc3n2CCCCC3)cc1,-3,-0.17,20*,-8,-1,3,0,3
COc1ccccc1CNS(=O)(=O)c1ccc2c(c1)NC(=O)CO2,6,.,16*,-2,-2,-6,-1,-2
CCN(CC)c1ccc(C(=O)NNC(=O)CNC(=O)c2cccs2)cc1,3,.,3,.,4,-3,.,.
Cc1cc(C(=O)CSc2nnc(-c3ccc(F)cc3)o2)c(C)n1CC1COc2ccccc2O1 (stereo not given),-10,-0.6,16*,3,-3,10,-1,0
CC(=O)Nc1ccc(S(=O)(=O)N2CC(=O)NC(=O)C2)cc1,25,.,20*,-6,-1,-25,0,-4
COc1ccc(C(=O)Nc2ccc(N3CCN(C(=O)c4ccccc4C)CC3)cc2)cc1,-63,.,2,-7,-4,63,.,.
CCOC(=O)C1(CC2CC2)CCN(Cc2cc(Cl)c(O)c(OC)c2)CC1,-6,-0.82,20*,13,-2,6,0,-4
COc1ccccc1NC(=O)Cc1csc(NC(=S)Nc2ccccc2)n1,-20,0.17,-5,-13,-4,20,.,.
COc1cc2c3nnc(-c4ccc(F)cc4)c-3cn(Cc3ccccc3)c2cc1OC,3,.,25*,-5,-6,-3,0,7
Cc1ccccc1-n1c(SCC(=O)N/N=C/c2c(C)nn(-c3ccccc3)c2C)nc2ccccc2c1=O,-38,-0.83,-4,2,-5,38,.,.
O=S(=O)(Nc1nc2ccccc2nc1Nc1cccc(S(=O)(=O)N2CCCCC2)c1)c1ccccc1,-9,-0.97,0,6,-5,9,.,.
COc1ccc(C(=O)OCc2ccc(C)cc2)cc1S(=O)(=O)N1CCOCC1,-55,.,18*,.,-5,55,0,-3
OCC1(Cc2cccc(C(F)(F)F)c2)CCN(Cc2cc3ccccc3o2)CC1,5,.,24*,?,-6,-5,0,64*
Cc1ccc(N(Cc2ccccc2)C(=O)c2ccc(C)c(S(=O)(=O)N3CCOCC3)c2)cc1,-8,.,15*,.,-5,8,0,2
COc1ccc(NC(=O)N(C)C[C@H]2OCc3cn(nn3)CCCC(=O)N([C@@H](C)CO)C[C@@H]2C)cc1,.,.,5,.,.,.,.,.
Cc1ccc(S(=O)(=O)N2CCOCC2)cc1NC(=O)COC(=O)c1ccc2c(c1)OCCO2,-23,1.3,17*,2,0,23,-1,-3
CCCCCCSc1ccc([C@H]2N[C@@](CC(C)C)(C(=O)OC)[C@H]3C(=O)N(C)C(=O)[C@@H]23)cc1,-41,.,6,-2,-8,41,.,.
CC(=O)OC(C(=O)Nc1nccs1)c1ccccc1 (stereo not given),-12,.,16*,-3,-2,12,-1,-2
O=C(Nc1cccc2nsnc12)c1ccc(-c2cccc(Cl)c2)o1,-6,0.92,16*,.,-6,6,0,0
Nc1nnc(-c2ccccc2[N+](=O)[O-])o1,15,0.3,26*,-4,0,-15,0,-5
SMILES,SR-BI uptake up,Ins promoter up,m5-HT2A agonist,Calb FLC,MIN6 prolif,SR-BI DiI inh,OPRM1 ag,m5-HT2A ag conf
Cc1ccc(S(=O)(=O)N2CCOCC2)cc1NC(=O)CNCc1cccnc1,42,-0.02,28*,1,0,-42,-1,75*
C/C(=N/NC(=O)c1cccc(N2CCCC2=O)c1)c1ccncc1,15,0.28,-3,-5,-1,-15,.,.
O=C(CCc1ccc(Oc2cc([N+](=O)[O-])cc([N+](=O)[O-])c2)cc1)N1CCCCCC1,8,-0.02,0,-9,-5,-8,.,.
Cc1ccc(/C=N/c2sc3c(c2C#N)CCCCC3)o1,-1,-0.42,16*,-3,-2,1,0,16*
C=CCn1c(SCC(=O)NC2CC2)nnc1-c1ccccn1,22,.,3,-4,2,-22,.,.
CC1(C(=O)NCc2ccco2)Cc2c(-c3cccc(C(N)=O)c3)ccnc2O1 (stereo not given),.,.,5,.,.,.,.,.
CCOc1ccc(NC(=O)CN(C)C(=O)c2ccncc2)cc1OCC,0,.,3,-1,-3,0,.,.
COc1ccc(OCC(=O)Nc2ccc(C(=O)Nc3ccccc3C(=O)O)cc2)cc1,4,.,7,.,-2,-4,.,.
CCCc1cc(=O)[nH]c(SCC(=O)N2c3ccccc3CC2C)n1 (stereo not given),4,.,14*,.,-3,-4,0,-4
CCOc1ccccc1NC(=O)c1cccc(NC2=NC3CS(=O)(=O)CC3S2)c1 (stereo not given),5,.,15*,-6,-4,-5,-1,-3
Cc1ccc(C)c(OCCC(=O)Nc2cccc(S(=O)(=O)N3CCCCC3)c2)c1,-37,.,4,.,-7,37,.,.
COc1cccc2sc(=NC(=O)CS(=O)(=O)c3ccc(F)cc3)n(C)c12,1,.,-2,21,-8,-1,.,.
COc1ccc(S(=O)(=O)NCc2csc(-c3cccnc3)n2)cc1,29,-0.13,17*,-2,-1,-29,-1,-4
CSc1ccc(CN2CCC(CO)(Cc3ccc(Cl)cc3)CC2)cc1,.,.,8,-12,-6,.,.,.
COc1ccc(CN2CCN(c3ncccn3)CC2)c(OC)c1,6,-1.4,39*,-27,-5,-6,0,99*
CC(C)(C)C(=O)Nc1cccc(-c2nc3ccccc3[nH]2)c1,-5,-0.26,-7,-30,-3,5,.,.
C=CCOc1ccccc1CN(C(=O)CCl)c1ccc2c(c1)OCO2,10,.,0,-9,-4,-10,.,.
C=CCn1c2ccccc2c2nnc(SCCCn3c(=O)[nH]c4ccccc43)nc21,-35,1.8,17*,.,.,35,0,3
CC(O)(c1ccc(F)c(F)c1)c1nc(-c2ccncc2)cs1 (stereo not given),.,.,-2,.,.,.,.,.
C[C@H]1CN([C@@H](C)CO)C(=O)c2c(c3ccccc3n2C)-c2ccccc2CO[C@H]1CN(C)Cc1cccc(F)c1,.,.,5,.,.,.,.,.
CN1CCn2cnc(C(=O)Nc3ccc(CNC(=O)OC(C)(C)C)cc3)c2C1=O,.,.,16*,.,.,.,-1,-3
CN(C)c1nc(N(C)C)n(Cc2c(Cl)cccc2Cl)n1,21,-0.66,25*,-11,-3,-21,-1,-3
